Laboratory results as given in ChEMBL document CHEMBL1133107, “3-(Hydroxymethyl)-bearing phosphatidylinositol ether lipid analogues and carbonate surrogates block PI3-K, Akt, and cancer cell growth” (J Med Chem, 2000).

Tests used:
HeLa = assay: Tested in vitro for their inhibitory activity against Hela(cervical) cell line; format: functional, cell-based; conditions: Homo sapiens
Procedure, shortened: (§1)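 Cells were seeded at 30 000 per well in DMEM with 10% FBS, and drugs were added 16 h later. Growth continued for 3 days in DMEM/10% FBS with or without a range of drug concentrations. Cells were then counted on a hemocytometer to give growth-inhibition IC50.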

MCF7 = assay: Tested in vitro for their inhibitory activity against MCF-7(breast) cell line; format: functional, cell-based; conditions: Homo sapiens; procedure, shortened: as §1
PC-3 = assay: Tested in vitro for their inhibitory activity against PC-3(prostate) cell line.; format: functional, cell-based; conditions: Homo sapiens; procedure, shortened: as §1
[1] = Inhibition of murine p100/p85 PI3-K (phosphatidylinositol 3-kinase); design: species or system Mus musculus
HT-29 = assay: Tested in vitro for their inhibitory activity against HT-29 (colon) cell line; format: functional, cell-based; conditions: Homo sapiens; procedure, shortened: as §1
[2] = target: Serine/threonine-protein kinase AKT (Homo sapiens, UniProt P31751+Q9Y243+P31749); assay: Inhibition of Akt (proto-oncogenic serine/threonine PKB) kinase; format: protein assay

| IC50 (HeLa) [µM] | IC50 (MCF7) [µM] | IC50 (PC-3) [µM] | IC50 [1] [µM] | IC50 (HT-29) [µM] | IC50 [2] [µM] | SMILES |
| --- | --- | --- | --- | --- | --- | --- |
| 2.5 | 1.2 | 2 | 83 | 10 | 5 | CCCCCCCCCCCCCCCCCCOC[C@H](COC(=O)O[C@@H]1[C@H](O)[C@H](CO)[C@@H](O)[C@H](O)[C@@H]1O)OC |
| 7.5 | 2 | 2 | 18.5 | 7.5 | 9.1 | CCCCCCCCCCCCCCCCCCOC[C@H](COP(=O)(O)O[C@@H]1[C@H](O)[C@@H](CO)[C@@H](O)[C@H](O)[C@@H]1O)OC |
| > 20 | 12.5 | 10 | 21.3 | 12 | 32 | CCCCCCCCCCCCCCCCCCOC[C@H](COC(=O)O[C@@H]1[C@H](O)[C@@H](CO)[C@@H](O)[C@H](O)[C@@H]1O)OC |

The remaining lines, values behind:

| SMILES | IC50 (HeLa) [µM] | IC50 (MCF7) [µM] | IC50 (PC-3) [µM] | IC50 [1] [µM] | IC50 (HT-29) [µM] | IC50 [2] [µM] |
| --- | --- | --- | --- | --- | --- | --- |
| CCCCCCCCCCCCCCCCCCOC[C@H](COP(=O)(O)O[C@@H]1[C@H](O)[C@H](CO)[C@@H](O)[C@H](O)[C@@H]1O)OC | 1 | 5 | 4 | 31 | 4.5 | 7.8 |
| CCCCCCCCCCCCCCCCCCOC[C@H](COC(=O)O[C@H]1[C@@H](O)[C@@H](O)[C@H](O)C[C@H]1O)OC | 30 | 12 | 7 | 15.5 | 2.5 | 12.5 |
| CCCCCCCCCCCCCCCCCCOC[C@H](COP(=O)(O)O[C@H]1[C@@H](O)[C@@H](O)[C@H](O)C[C@H]1O)OC | 7 | 7.2 |  | 14.8 |  |  |
